# Experimental data from different studies.
# Lines come from different studies, so protocols differ.
# Target: Serine/threonine-protein kinase TAO3 (TAOK3, Homo sapiens, UniProt Q9H2K8)
# Sequence (Q9H2K8 1-898, as in one of the studies): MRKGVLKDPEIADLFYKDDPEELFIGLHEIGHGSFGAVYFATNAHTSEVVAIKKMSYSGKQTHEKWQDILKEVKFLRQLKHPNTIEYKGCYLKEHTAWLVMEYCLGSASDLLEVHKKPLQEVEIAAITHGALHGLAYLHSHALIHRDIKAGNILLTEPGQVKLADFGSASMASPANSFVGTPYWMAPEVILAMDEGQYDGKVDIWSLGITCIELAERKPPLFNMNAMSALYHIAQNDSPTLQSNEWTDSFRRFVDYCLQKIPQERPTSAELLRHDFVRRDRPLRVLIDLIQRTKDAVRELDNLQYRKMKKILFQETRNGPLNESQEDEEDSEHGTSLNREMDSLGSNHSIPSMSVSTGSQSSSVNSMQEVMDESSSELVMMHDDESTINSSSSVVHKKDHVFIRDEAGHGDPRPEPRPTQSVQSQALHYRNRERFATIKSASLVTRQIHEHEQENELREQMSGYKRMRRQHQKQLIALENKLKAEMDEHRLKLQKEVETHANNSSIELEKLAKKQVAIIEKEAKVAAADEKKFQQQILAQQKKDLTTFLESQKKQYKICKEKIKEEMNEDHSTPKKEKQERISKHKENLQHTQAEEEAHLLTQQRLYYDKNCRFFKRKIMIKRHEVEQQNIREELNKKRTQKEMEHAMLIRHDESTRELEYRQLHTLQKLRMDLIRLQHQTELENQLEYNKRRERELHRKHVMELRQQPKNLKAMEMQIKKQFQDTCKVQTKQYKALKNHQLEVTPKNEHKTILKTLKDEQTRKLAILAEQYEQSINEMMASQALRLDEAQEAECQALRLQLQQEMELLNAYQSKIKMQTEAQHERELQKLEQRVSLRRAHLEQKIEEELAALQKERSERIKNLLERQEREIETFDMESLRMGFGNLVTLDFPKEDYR
Structure (SMILES),effect on,action,method,concentration,quantity,value
COc1cc(Nc2c(C#N)cnc3cc(OCCCN4CCN(C)CC4)c(OC)cc23)c(Cl)cc1Cl,cell-free assay,,,0.5 µM,remaining signal,71.3%
COc1ccc2c(c1)O[C@@H](c1ccc(OC)c(OC)c1)C[C@H]2NC(=O)C1(c2ccc3c(c2)OC(F)(F)O3)CC1,cell-free assay,,competition with immobilised ligand,1 µM,remaining binding,91%
Clc1ccc(Nc2nnc(Cc3ccncc3)c3ccccc23)cc1,cell-free assay,,,0.5 µM,remaining signal,99.9%
CNC(=O)c1cc(Oc2ccc(NC(=O)Nc3ccc(Cl)c(C(F)(F)F)c3)cc2)ccn1,enzyme activity,inhibitor,,0.3 µM,inhibition,77%
Nc1ncnc2occ(-c3ccc(NC(=O)Nc4cc(C(F)(F)F)ccc4F)cc3)c12,cell-free assay,inhibitor,,20 µM,remaining signal,0.05%
COc1cc2c(Nc3ccc(Br)cc3F)ncnc2cc1OCC1CCN(C)CC1,cell-free assay,,,0.5 µM,remaining signal,98.4%
Cc1sc(C(=O)NC2COC2)cc1-n1cc(NC(=O)Nc2c(F)cccc2Cl)cn1,enzyme activity,inhibitor,,10 µM,remaining activity,98%
O=C(Nc1ccc(Oc2ccc(F)cc2)cc1)N1CCc2ncccc2[C@H]1c1ccc(F)cc1,cell-free assay,,competition with immobilised ligand,1 µM,remaining binding,92%
Cc1ccc(NC(=O)c2ccc(C)c(C(F)(F)F)c2)cc1C#Cc1nn(C2CCC(O)CC2)c2ncnc(N)c12 (centres unmarked),cell-free assay,,,10 µM,remaining signal,2%
CC(C)(C)c1nc(-c2cccc(NS(=O)(=O)c3c(F)cccc3F)c2F)c(-c2ccnc(N)n2)s1,enzyme activity,inhibitor,radiometric,1 µM,remaining activity,91%
CCCCN(CCCC)C(=O)CN1C[C@H](c2cc(OC)c3c(c2)OCO3)[C@@H](C(=O)O)[C@@H]1CC(C)(C)CCC,cell-free assay,,competition with immobilised ligand,1 µM,remaining binding,63.2%
CN(C)c1nccc(-c2cnn3ncccc23)n1,binding,,,1 µM,remaining binding,73%
CN(C)C(=O)Cn1cc(-c2nc(C3(c4ccc(-c5cnc(N)nc5)cc4)CC3)no2)cn1,cell-free assay,,competition with immobilised ligand,1 µM,remaining binding,67%
COc1cc(-c2cc(-c3ccc(N4CCNCC4)cc3)cnc2C)cc(OC)c1OC,enzyme activity,inhibitor,,0.1 µM,inhibition,3%
CS(=O)(=O)CCNCc1ccc(-c2ccc3ncnc(Nc4ccc(OCc5cccc(F)c5)c(Cl)c4)c3c2)o1,cell-free assay,,,0.5 µM,remaining signal,101%
Cc1ccc(Nc2nccc(N(C)c3ccc4c(C)n(C)nc4c3)n2)cc1S(N)(=O)=O,enzyme activity,inhibitor,,0.3 µM,inhibition,60%
Cc1ccc(C(=O)Nc2ccc(CN3CCN(C)CC3)c(C(F)(F)F)c2)cc1C#Cc1cnc2cccnn12,enzyme activity,inhibitor,,23.5 nM,remaining activity,28%
Cc1nc(C2CCN(C(=O)c3ccc(OC(F)(F)F)cc3N)CC2)c2ncc(N3CCN(C)CC3)cc2n1,cell-free assay,,competition with immobilised ligand,1 µM,remaining binding,100%
CCOc1cc(-c2nncn2C)ccc1Nc1ncc2cc(C)nc(NCC(C)(C)C)c2n1,cell-free assay,,TR-FRET,1 µM,inhibition,≤ 15%
Cc1nccc(COC(=O)N2C[C@@H]3[C@@H](CNC(=O)c4ccc5[nH]nnc5c4)[C@@H]3C2)n1,cell-free assay,,competition with immobilised ligand,1 µM,remaining binding,83%
CN1CC(Oc2cnc(C#N)cc2-c2ccn3nc(NC(=O)C4CC4)cc3c2)C1,enzyme activity,inhibitor,,1 µM,inhibition,-4%
N#CCCc1ccc2c(c1)-c1[nH]c3ccc([N+](=O)[O-])cc3c1CC(=O)N2,cell-free assay,,,0.5 µM,remaining signal,66%
CCOCCn1cc(C(=O)Nc2ccc(-n3nc(-c4cccnc4)cc3C(F)(F)F)cn2)ccc1=O,cell-free assay,,competition with immobilised ligand,1 µM,remaining binding,66%
